Data: ChEMBL document CHEMBL1127519, “1,3-Diarylindan-2-carboxylic acids, potent and selective non-peptide endothelin receptor antagonists” (J Med Chem, 1994)

Columns and labels:
Endothelin-1 receptor [1] = biological target: T1, Endothelin-1 receptor (Homo sapiens, UniProt P25101); test: Inhibition of [125I]ET1 binding to cloned human ET-A receptor
T1 sequence (P25101 whole entry): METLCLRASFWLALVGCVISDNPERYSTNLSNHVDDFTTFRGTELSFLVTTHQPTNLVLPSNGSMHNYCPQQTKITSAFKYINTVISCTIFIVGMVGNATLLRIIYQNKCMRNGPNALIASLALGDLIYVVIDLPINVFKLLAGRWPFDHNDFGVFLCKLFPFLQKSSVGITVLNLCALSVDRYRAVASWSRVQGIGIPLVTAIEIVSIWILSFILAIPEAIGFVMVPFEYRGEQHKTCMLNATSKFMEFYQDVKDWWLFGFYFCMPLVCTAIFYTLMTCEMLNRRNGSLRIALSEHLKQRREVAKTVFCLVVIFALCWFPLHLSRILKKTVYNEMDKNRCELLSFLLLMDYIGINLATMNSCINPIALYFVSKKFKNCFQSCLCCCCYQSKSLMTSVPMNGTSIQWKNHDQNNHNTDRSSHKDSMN
Procedure, shortened: (§1)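 Membranes from CHO cells stably expressing cloned human ET-A receptor (0.5 μg per tube) incubated with [125I]ET-1 (0.3 nM) alone or with increasing unlabeled ligand, 1 h at 30 °C. Bound and free separated by filtration and counted by γ-counter. Nonspecific binding 8-25%. Apparent Ki from competition curves, n ≥ 3.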

[2] = biological target: T2, Endothelin receptor type B (Homo sapiens, UniProt P24530); test: Inhibition of [125I]ET1 binding to cloned human ET-B receptor
T2 sequence (P24530 whole entry): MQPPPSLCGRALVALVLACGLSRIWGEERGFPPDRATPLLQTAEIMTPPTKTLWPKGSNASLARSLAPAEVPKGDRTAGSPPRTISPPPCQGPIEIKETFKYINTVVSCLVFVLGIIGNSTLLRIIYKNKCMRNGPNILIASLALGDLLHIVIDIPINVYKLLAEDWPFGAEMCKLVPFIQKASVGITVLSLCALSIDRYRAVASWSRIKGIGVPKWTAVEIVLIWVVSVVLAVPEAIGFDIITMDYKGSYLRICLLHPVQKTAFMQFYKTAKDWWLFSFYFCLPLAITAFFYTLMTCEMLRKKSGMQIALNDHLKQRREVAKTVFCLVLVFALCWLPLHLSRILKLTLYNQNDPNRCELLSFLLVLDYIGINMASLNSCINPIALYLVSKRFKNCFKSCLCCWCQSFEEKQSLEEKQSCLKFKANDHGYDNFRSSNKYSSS
Procedure, shortened: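 Membranes from CHO cells stably expressing cloned human ET-B receptor (0.05 μg per tube) incubated with [125I]ET-1 (0.3 nM), without or with rising concentrations of unlabeled ligand, 30 °C for 1 h. Filtration separated bound from free, gamma counting. Nonspecific binding 2-5%. Apparent Ki derived from competition curves, n ≥ 3.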

Endothelin-1 receptor [3] = biological target: T1, Endothelin-1 receptor; test: Inhibition of [125I]ET1 binding to cloned human Endothelin A receptor; procedure, shortened: as §1

Compound | Ki (Endothelin-1 receptor [1]) | Ki [2] | Ki (Endothelin-1 receptor [3])
COc1ccc([C@@H]2c3ccccc3[C@H](c3ccc(OC)cc3)[C@H]2C(=O)O)cc1 | 422 nM | 2440 nM | 
COc1ccc([C@H]2c3ccccc3[C@@H](c3ccccc3)[C@@H]2C(=O)O)cc1 |  | > 30000 nM | 5670 nM
COc1ccc([C@@H]2c3cc(O)ccc3[C@H](c3ccc4c(c3)OCO4)[C@H]2C(=O)O)cc1 | 15 nM | 483 nM | 
CCCOc1ccc2c(c1)[C@@H](c1ccc(OC)cc1OCC(=O)O)[C@H](C(=O)O)[C@H]2c1ccc2c(c1)OCO2 [SB-209670] | 0.43 nM | 14.7 nM | 

More lines, now with the values ahead:

Ki (Endothelin-1 receptor [1]) | Ki [2] | Ki (Endothelin-1 receptor [3]) | Compound
43 nM | 757 nM |  | COc1ccc([C@H]2c3ccccc3[C@@H](c3ccc4c(c3)OCO4)[C@@H]2C(=O)O)cc1
11.3 nM | 1040 nM |  | CCCOc1ccc2c(c1)[C@@H](c1ccc(OC)cc1)[C@H](C(=O)O)[C@H]2c1ccc2c(c1)OCO2
11200 nM | > 30000 nM |  | O=C(O)[C@H]1[C@H](c2ccccc2)c2ccccc2[C@@H]1c1ccccc1
